Results: ChEMBL document CHEMBL4376838, “Discovery of Novel Celastrol Derivatives as Hsp90-Cdc37 Interaction Disruptors with Antitumor Activity” (J Med Chem, 2019)
Calls of active or inactive are those of the source. No cut-off for these calls is given here.

Columns and labels:
[1] = system: A549; assay: Antiproliferative activity against human A549 cells assessed as inhibition of cell growth at 0.5 uM incubated for 48 hrs in presence of methyl thioglycolate by MTT assay relative to control; format: functional; conditions: A549, 48 h, read-out: GI
[2] = system: HepG2; assay: Antiproliferative activity against human HepG2 cells assessed as inhibition of cell growth incubated for 48 hrs by MTT assay; format: functional, cell-based; conditions: HepG2, 48 h
Summary of the method: (§1)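 MTT read-out. Cells seeded at 5.0 × 10⁴ cells/ml and cultured 24 h, then exposed to the drug over a range of concentrations for 48 h, with matching DMSO as control. MTT (5 mg/ml) added for 4 h, supernatant removed, formazan dissolved in DMSO, OD read at 570 nm. Run in triplicate, mean ± SD (n = 3).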

[3] = system: A549; assay: Induction of apoptosis in human A549 cells assessed as viable cells at 0.6 uM incubated for 48 hrs by Annexin V-FITC and PI staining based flow cytometric analysis (reference value: 95.5%); format: functional; conditions: A549, 48 h, read-out: Activity
[4] = system: A549; assay: Induction of cell cycle arrest in human A549 cells assessed as accumulation at G2 phase at 0.8 uM incubated for 24 hrs by PI staining based flow cytometric analysis (reference value: 19.37%); format: functional
Summary of the method: (§2)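 A549 cells (4×10^5 per 6 cm dish) were grown 24 h, then exposed to compound (0.2, 0.4, 0.8 μM) or DMSO for 24 h. Cells fixed in 75% ethanol at −20 °C for at least 12 h, treated with RNase A at 37 °C for 30 min, then stained with PI for 15 min in the dark. Analysed by flow cytometry, mean ± SD, n = 3.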

[5] = system: A549; assay: Induction of mitochondrial membrane potential loss in human A549 cells assessed as cells with depolarized mitochondria by measuring increase in J-monomer green fluorescence intensity at 0.8 uM incubated for 24 hrs by JC1 staining based fluorescence microscopic method (reference value: 1.5%); format: functional
[6] = Binding affinity to GSH in PBS at 100 uM assessed as reduction in absorption at 440 nm incubated up to 30 mins by UV absorption analysis
Summary of the method: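 Compound (100 μM) mixed with GSH (100 μM), Cdc37 (1.5 μM) or Hsp90 (1.5 μM) in PBS containing 1% DMSO, incubated at 37 °C for 0, 5, 15 and 30 min. UV spectra scanned 200-500 nm, with absorbance at 440 nm compared against the 0 min value (A/A0). Mean ± SD, n = 3.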

[7] = target: Heat shock protein HSP 90-alpha (Homo sapiens) (UniProt P07900); assay: Inhibition of ATP binding to human HSP90 alpha at 5 to 10 uM preincubated for 30 mins followed by gamma phosphate-linked ATP sepharose addition and measured after 30 mins by ATP-binding sepharose assay based western blot analysis
Summary of the method: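 Purified human Hsp90α incubated on ice 30 min with compound or DMSO in 10 mM Tris-HCl pH 7.5, 50 mM KCl, 5 mM MgCl2, 2 mM DTT, 20 mM Na2MoO4, 0.01% NP-40. γ-phosphate-linked ATP-Sepharose then added, 30 min at 37 °C with frequent mixing. Resin washed and pelleted, bound Hsp90α detected by SDS-PAGE/Western blot.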

[8] = system: A549; assay: Induction of apoptosis in human A549 cells assessed as late apoptotic cells at 0.3 uM incubated for 48 hrs by Annexin V-FITC and PI staining based flow cytometric analysis (reference value: 3.0%); format: functional
[9] = system: A549; assay: Induction of mitochondrial membrane potential loss in human A549 cells assessed as cells with hyperpolarized mitochondria by measuring decrease in J-aggregates red fluorescence intensity at 0.4 uM incubated for 24 hrs by JC1 staining based fluorescence microscopic method (reference value: 98.4%); format: functional; design: scale not given: the % may be the effect or the level left
[10] = system: A549; assay: Induction of apoptosis in human A549 cells assessed as necrotic cells at 0.3 uM incubated for 48 hrs by Annexin V-FITC and PI staining based flow cytometric analysis (reference value: 1.0%); format: functional
[11] = system: A549; assay: Induction of cell cycle arrest in human A549 cells assessed as accumulation at S phase at 0.8 uM incubated for 24 hrs by PI staining based flow cytometric analysis (reference value: 27.59%); format: functional; summary of the method: as §2
[12] = system: A549; assay: Induction of morphological apoptosis in human A549 cells assessed as increase in cells with chromatin condensation at 0.3 to 1.2 uM incubated for 48 hrs by Hoechst 33342 and PI staining based fluorescence microscopic method; format: functional, cell-based
Summary of the method: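 A549 cells (4×10^5 per 6 cm dish) were grown 24 h, then exposed to compound at the indicated concentrations or DMSO for 48 h. After PBS washes, cells were stained with Hoechst 33342 (10 µg/ml) plus PI for 5 min at room temperature in the dark and imaged by fluorescence microscopy for nuclear morphology.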

[13] = system: A549; assay: Antiproliferative activity against human A549 cells assessed as inhibition of cell growth incubated for 48 hrs by MTT assay; format: functional, cell-based; conditions: A549, 48 h; summary of the method: as §1
[14] = system: A549; assay: Induction of mitochondrial membrane potential loss in human A549 cells assessed as cells with depolarized mitochondria by measuring increase in J-monomer green fluorescence intensity at 0.4 uM incubated for 24 hrs by JC1 staining based fluorescence microscopic method (reference value: 1.5%); format: functional
[15] = system: A549; assay: Induction of apoptosis in human A549 cells assessed as early apoptotic cells at 0.3 uM incubated for 48 hrs by Annexin V-FITC and PI staining based flow cytometric analysis (reference value: 0.5%); format: functional
[16] = system: A549; assay: Induction of cell cycle arrest in human A549 cells assessed as accumulation at G1 phase at 0.4 uM incubated for 24 hrs by PI staining based flow cytometric analysis (reference value: 60.14%); format: functional; summary of the method: as §2
[17] = system: A549; assay: Induction of cell cycle arrest in human A549 cells assessed as increase in accumulation at G0/G1 phase incubated for 24 hrs by PI staining based flow cytometric analysis; format: functional; summary of the method: as §2
[18] = system: A549; assay: Induction of mitochondrial membrane potential loss in human A549 cells assessed as cells with hyperpolarized mitochondria by measuring decrease in J-aggregates red fluorescence intensity at 0.2 uM incubated for 24 hrs by JC1 staining based fluorescence microscopic method (reference value: 98.4%); format: functional; design: scale not given: the % may be the effect or the level left

IC50 [2]: 940 nM
Activity [6]: Active
inhibition [7]: inactive
IC50 [13]: 410 nM
Structure (SMILES): CC1=C(O)C(=O)C=C2C1=CC=C1[C@@]2(C)CC[C@@]2(C)[C@@H]3C[C@](C)(C(=O)OCCCOC(=O)/C=C(\C#N)c4ccc(F)cc4)CC[C@]3(C)CC[C@]12C
inhibition of growth at 0.5 µM [1]: 68.3%
viability at 0.6 µM [3]: 71.2%
Activity [4]: 15.55%
Activity [5]: 26.2%
Activity [8]: 9.3%
Activity [9]: 80%
Activity [10]: 3.3%
Activity [11]: 23.85%
Activity [12]: Active
Activity [14]: 18.7%
Activity [15]: 2.2%
Activity [16]: 67.51%
Activity [17]: Dose-dependent effect
Activity [18]: 84.2%
